From ChEMBL document CHEMBL4400568, “The design of 1,4-naphthoquinone derivatives and mechanisms underlying apoptosis induction through ROS-dependent MAPK/Akt/STAT3 pathways in human lung cancer cells” (Bioorg Med Chem, 2019)
Active and inactive are the calls of the source. The calls are words filed in the database; no cut-off is given here.

How the values were obtained:
[1] = Cytotoxicity against human QSG7701 cells assessed as reduction in cell viability after 24 hrs by MTT assay; format: cell-based
Procedure, shortened: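 Log-phase cells seeded at 1 × 10⁴ per well. Lung cancer lines (A549, NCI-H23, NCI-H460) and normal lines (IMR-90, QSG-7701, HEK-293A) each exposed to 1, 3, 10, 30 and 100 μM for 24 h. MTT (5 mg/mL stock) added for 2 h at 37°C, formazan dissolved in DMSO, absorbance read at 490 nm. Three independent experiments, mean ± SD.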

A549 [2] = assay: Induction of apoptosis in human A549 cells assessed as increase in Bad levels at 3 uM after 24 hrs by Western blot analysis; format: functional, cell-based
Procedure, shortened: (§1)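 A549 cells exposed to 3 μM for 3, 6, 12 or 24 h; where NAC is used, 10 mM NAC is added 30 min before 24 h treatment. Lysate protein (30 μg) is run on 12% SDS-PAGE, blotted to nitrocellulose, blocked in 5% milk, primary antibody overnight at 4°C, then HRP anti-IgG. β-actin loading control; densitometry; three independent experiments, mean ± SD.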

A549 [3] = assay: Induction of apoptosis in human A549 cells assessed as increase in cleaved caspase-3 expression at 3 uM by Western blot analysis; format: functional, cell-based; details: TDE = time-dependent effect; procedure, shortened: as §1
A549 [4] = assay: Induction of apoptosis in human A549 cells assessed as early apoptotic cells at 3 uM after 3 hrs by Annexin V-FITC/propidium iodide staining-based flow cytometric analysis (reference value: 2.73%); format: functional
A549 [5] = assay: Induction of apoptosis in human A549 cells assessed as early apoptotic cells at 3 uM after 12 hrs by Annexin V-FITC/propidium iodide staining-based flow cytometric analysis (reference value: 2.73%); format: functional
A549 [6] = assay: Induction of apoptosis in human A549 cells assessed as early apoptotic cells at 3 uM after 24 hrs by Annexin V-FITC/propidium iodide staining-based flow cytometric analysis (reference value: 2.73%); format: functional
A549 [7] = assay: Cell cycle arrest in human A549 cells assessed as accumulation of cells at S phase at 3 uM after 3 hrs by propidium iodide staining-based flow cytometric analysis (reference value: 13.85%); format: functional
A549 [8] = assay: Cell cycle arrest in human A549 cells assessed as accumulation of cells at S phase at 3 uM after 6 hrs by propidium iodide staining-based flow cytometric analysis (reference value: 13.85%); format: functional
A549 [9] = assay: Cell cycle arrest in human A549 cells assessed as accumulation of cells at G1 phase at 3 uM after 12 hrs by propidium iodide staining-based flow cytometric analysis (reference value: 57.65%); format: functional
A549 [10] = assay: Cell cycle arrest in human A549 cells assessed as accumulation of cells at S phase at 3 uM after 12 hrs by propidium iodide staining-based flow cytometric analysis (reference value: 13.85%); format: functional
A549 [11] = assay: Cell cycle arrest in human A549 cells assessed as accumulation of cells at G2 phase at 3 uM after 24 hrs by propidium iodide staining-based flow cytometric analysis (reference value: 24.02%); format: functional
A549 [12] = assay: Cell cycle arrest in human A549 cells assessed as accumulation of cells at G1 phase at 3 uM by propidium iodide staining-based flow cytometric analysis; format: functional; details: TDE = time-dependent effect
[13] = biological target: RAC-alpha serine/threonine-protein kinase (Homo sapiens) (UniProt P31749); assay: Inhibition of AKT phosphorylation in human A549 cells at 3 uM by Western blot analysis; format: cell-based; details: TDE = time-dependent effect
Chain of RAC-alpha serine/threonine-protein kinase (Homo sapiens) (P31749 whole entry): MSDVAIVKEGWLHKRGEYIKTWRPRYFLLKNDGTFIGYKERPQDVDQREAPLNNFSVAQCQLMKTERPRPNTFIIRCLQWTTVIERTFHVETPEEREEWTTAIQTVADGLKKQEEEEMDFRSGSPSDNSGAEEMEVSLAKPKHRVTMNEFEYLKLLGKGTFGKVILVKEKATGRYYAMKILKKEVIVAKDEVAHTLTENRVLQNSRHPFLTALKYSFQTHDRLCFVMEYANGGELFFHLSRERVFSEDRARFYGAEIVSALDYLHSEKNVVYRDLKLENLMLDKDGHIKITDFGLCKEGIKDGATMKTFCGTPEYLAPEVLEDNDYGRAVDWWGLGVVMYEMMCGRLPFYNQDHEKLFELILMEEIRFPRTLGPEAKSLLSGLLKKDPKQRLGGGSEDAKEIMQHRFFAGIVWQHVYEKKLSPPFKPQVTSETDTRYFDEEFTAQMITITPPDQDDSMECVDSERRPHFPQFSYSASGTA
Procedure, shortened: (§2)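 A549 cells exposed to 3 μM for 3, 6, 12 or 24 h. Lysate protein (30 μg) run on 12% SDS-PAGE and blotted to nitrocellulose. Membranes blocked in 5% skim milk, primary antibodies at 4°C overnight, then HRP anti-IgG secondary for 1 h at room temperature. β-actin was the internal control. Bands quantified by densitometry; three independent experiments, mean ± SD.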

A549 [14] = assay: Inhibition of ERK phosphorylation in human A549 cells at 3 uM after 3 to 24 hrs by Western blot analysis; format: cell-based; procedure, shortened: as §2
[15] = biological target: T1, MAP kinase p38 (Homo sapiens) (UniProt O15264+Q15759+Q16539+P53778); assay: Modulation of p38 MAPK in human A549 cells assessed as reduction in STAT3 phosphorylation measured after 24 hrs in presence of p38 inhibitor SB203580 by Western blot analysis; format: cell-based
Procedure, shortened: (§3)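 A549 cells pre-incubated for 30 min with 12.1 μM kinase inhibitor: SB203580 (p38), SP600125 (JNK), FR180204 (ERK) or LY10249 (Akt). Compound treatment followed for 24 h. Lysates (30 μg protein) analysed by 12% SDS-PAGE and nitrocellulose immunoblot with HRP detection. Three independent experiments, mean ± SD.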

A549 [16] = assay: Modulation of ERK in human A549 cells assessed as decrease in STAT3 phosphorylation measured after 24 hrs in presence of ERK inhibitor FR180204 by Western blot analysis; format: cell-based
[17] = biological target: T1, MAP kinase p38 (Homo sapiens); assay: Modulation of p38 MAPK in human A549 cells assessed as increase in cleaved caspase-3 level measured after 24 hrs in presence of p38 inhibitor SB203580 by Western blot analysis; format: cell-based; procedure, shortened: as §3
[18] = biological target: RAC-alpha serine/threonine-protein kinase (Homo sapiens) (UniProt P31749); assay: Modulation of AKT in human A549 cells assessed as decrease in cyclinD1 levels measured after 24 hrs in presence of Akt inhibitor-LY10249 by Western blot analysis; format: cell-based; procedure, shortened: as §3
A549 [19] = assay: Induction of ROS generation in human A549 cells assessed as intracellular ROS level at 3 uM after 6 hrs by DCFH-DA staining-based flow cytometric analysis (reference value: 51.8%); format: functional
Procedure, shortened: (§4)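 A549 cells loaded with DCFH-DA (10 μM per legend) for 30 min, then exposed to 3 μM at 37°C for 3, 6, 12 or 24 h. After two PBS washes, intracellular fluorescence is quantified by flow cytometry. Three independent experiments, mean ± SD.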

A549 [20] = assay: Induction of ROS generation in human A549 cells assessed as intracellular ROS level at 3 uM after 24 hrs by DCFH-DA staining-based flow cytometric analysis (reference value: 51.8%); format: functional; procedure, shortened: as §4
A549 [21] = assay: Induction of apoptosis in human A549 cells assessed as late apoptotic cells at 3 uM in presence of NAC by Annexin V-FITC/propidium iodide staining-based flow cytometric analysis (reference value: 0.22%); format: functional
A549 [22] = assay: Inhibition of ERK in human A549 cells assessed as decrease in STAT3 phosphorylation at 3 uM after 24 hrs in presence of NAC by Western blot analysis; format: cell-based
Procedure, shortened: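 A549 cells pretreated with 10 mM NAC for 30 min, then exposed to compound for 24 h. Lysate protein (30 μg) resolved on 12% SDS-PAGE and transferred to nitrocellulose. Probed with primary antibodies overnight at 4°C, then HRP secondary. Band densities from three independent experiments, mean ± SD.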

A549 [23] = assay: Induction of apoptosis in human A549 cells assessed as increase in cleaved caspase-3 at 3 uM measured after 24 hrs in presence of NAC by Western blot analysis; format: functional, cell-based; procedure, shortened: as §1
A549 [24] = assay: Induction of apoptosis in human A549 cells at 3 uM by Annexin V-FITC/propidium iodide staining-based flow cytometric analysis; format: functional, cell-based; details: TDE = time-dependent effect
Procedure, shortened: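 A549 cells seeded at 1 × 10⁵ cells/well, exposed to 3 μM for 3, 6, 12 and 24 h. Then incubated in binding buffer and stained with Annexin V-FITC and PI for 20 min in the dark. Apoptotic cells were scored by fluorescence microscopy and flow cytometry. Three independent experiments, mean ± SD.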

## CCCCCCCCCS(=O)(=O)C12OC1C(=O)c1c(OC)ccc(OC)c1C2=O (stereo not drawn)
[1]
  Activity: Non-Toxic
A549 [2]
  Activity: Active
A549 [3]
  Activity: Tde
A549 [4]
  Activity: 8.15%
A549 [5]
  Activity: 16.92%
A549 [6]
  Activity: 24.66 - 30.02%
A549 [7]
  Activity: 9.45%
A549 [8]
  Activity: 8.44%
A549 [9]
  Activity: 68.84%
A549 [10]
  Activity: 7.18%
A549 [11]
  Activity: 19.84%
A549 [12]
  Activity: Tde
[13]
  inhibition: Tde
A549 [14]
  inhibition: Active
[15]
  Activity: inactive
A549 [16]
  Activity: Active
[17]
  Activity: inactive
[18]
  Activity: Active
A549 [19]
  Activity: 59.58%
A549 [20]
  Activity: 70.81%
A549 [21]
  Activity: 3.03%
A549 [22]
  inhibition: inactive
A549 [23]
  Activity: inactive
A549 [24]
  Activity: Tde

## CCCS(=O)(=O)C12OC1C(=O)c1c(OC)ccc(OC)c1C2=O (stereo not drawn)
[1]
  Activity: Non-Toxic
A549 [2]
  Activity: Active
A549 [3]
  Activity: Tde
A549 [4]
  Activity: 13.29%
A549 [5]
  Activity: 35.37%
A549 [6]
  Activity: 48.76%
A549 [7]
  Activity: 11.61%
A549 [8]
  Activity: 10.31%
A549 [9]
  Activity: 69%
A549 [10]
  Activity: 9.06%
A549 [11]
  Activity: 17.13%
A549 [12]
  Activity: Tde
[13]
  inhibition: Tde
A549 [14]
  inhibition: Active
[15]
  Activity: inactive
A549 [16]
  Activity: Active
[17]
  Activity: inactive
[18]
  Activity: Active
A549 [19]
  Activity: 60.04%
A549 [20]
  Activity: 76.35%
A549 [21]
  Activity: 2.67%
A549 [22]
  inhibition: inactive
A549 [23]
  Activity: inactive
A549 [24]
  Activity: Tde
